According to ChEMBL document CHEMBL3232806 (J Med Chem, 2014):
Blank lines part the entries; values can stand above or below the molecule they belong to. The source made the active and inactive calls. No cut-off for these calls is given here.

Legend:
[1] = biological target: T1, NAD-dependent protein deacetylase sirtuin-1 (Homo sapiens) (UniProt Q96EB6); assay: Inhibition of C-terminal His-6-tagged recombinant human SIRT1 expressed in Escherichia coli BL21(DE3) at 50 uM by luminescence assay relative to control
T1 sequence (whole entry): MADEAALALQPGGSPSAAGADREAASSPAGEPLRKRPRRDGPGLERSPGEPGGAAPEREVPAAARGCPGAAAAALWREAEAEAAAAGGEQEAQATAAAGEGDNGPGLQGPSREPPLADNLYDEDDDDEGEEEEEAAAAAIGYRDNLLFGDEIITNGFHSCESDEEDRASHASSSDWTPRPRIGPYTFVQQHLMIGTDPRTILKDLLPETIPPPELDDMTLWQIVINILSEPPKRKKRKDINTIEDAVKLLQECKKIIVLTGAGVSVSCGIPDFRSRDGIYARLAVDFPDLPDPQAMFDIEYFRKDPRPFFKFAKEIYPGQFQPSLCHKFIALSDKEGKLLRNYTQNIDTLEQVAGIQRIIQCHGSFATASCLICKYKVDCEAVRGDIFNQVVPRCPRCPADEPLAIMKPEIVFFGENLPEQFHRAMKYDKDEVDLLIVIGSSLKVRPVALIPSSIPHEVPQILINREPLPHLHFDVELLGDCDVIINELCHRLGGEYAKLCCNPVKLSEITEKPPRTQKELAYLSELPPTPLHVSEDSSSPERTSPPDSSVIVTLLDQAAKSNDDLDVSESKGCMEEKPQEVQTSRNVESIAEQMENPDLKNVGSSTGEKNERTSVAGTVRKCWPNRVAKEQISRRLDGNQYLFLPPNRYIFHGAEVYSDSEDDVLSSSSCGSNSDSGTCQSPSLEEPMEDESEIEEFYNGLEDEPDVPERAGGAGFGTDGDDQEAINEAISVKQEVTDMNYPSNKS
Outline: (§1)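 Single-point inhibition at 50 μM compound was measured by the luminescent SIRT-Glo assay. SIRT1 was human His6-tagged (C-terminal), expressed in E. coli BL21-DE3 with IPTG induction and purified on Ni-NTA. SIRT2 was obtained commercially.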

[2] = biological target: T2, NAD-dependent protein deacetylase sirtuin-2 (Homo sapiens) (UniProt Q8IXJ6); assay: Inhibition of SIRT2 (unknown origin) at 50 uM by luminescence assay relative to control; outline: as §1
T2 sequence (whole entry): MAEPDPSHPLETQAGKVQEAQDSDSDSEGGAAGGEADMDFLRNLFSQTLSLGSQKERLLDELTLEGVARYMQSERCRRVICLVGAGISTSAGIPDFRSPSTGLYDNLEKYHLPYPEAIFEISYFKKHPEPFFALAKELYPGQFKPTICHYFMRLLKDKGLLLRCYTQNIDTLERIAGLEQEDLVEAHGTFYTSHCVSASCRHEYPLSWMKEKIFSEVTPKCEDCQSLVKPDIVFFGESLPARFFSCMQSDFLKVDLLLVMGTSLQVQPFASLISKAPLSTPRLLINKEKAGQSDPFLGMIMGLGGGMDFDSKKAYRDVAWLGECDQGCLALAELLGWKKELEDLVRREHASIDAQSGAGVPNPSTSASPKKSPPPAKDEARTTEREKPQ

[3] = Antiproliferative activity against human OVCAR3 cells assessed as growth inhibition after 72 hrs by Cell Titer Glo assay; assay type: functional, cell-based; details: OVCAR-3, 72 h
Outline: (§2)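 Cell lines from ATCC were grown under standard conditions and dispensed into 96-well plates. Compounds were added from 100% DMSO stocks (final DMSO 0.25%) alongside DMSO controls and incubated for 72 h. Viable cells were quantified by CellTiterGlo luminescence. Assays were run in triplicate, and values are averages of two independent experiments.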

NAMALVA = assay: Induction of apoptosis in human NAMALWA cells assessed as early stage apoptotic level after 16 hrs by annexin V-PE/DAPI-staining-based FACS analysis; assay type: functional, cell-based
[4] = biological target: T3, NAD-dependent protein deacetylase sirtuin-1 (Homo sapiens, UniProt Q96EB6); assay: Inhibition of C-terminal His-6-tagged recombinant human SIRT1 expressed in Escherichia coli BL21(DE3) by luminescence assay
T3 sequence (Q96EB6 whole entry): T1 sequence (whole entry)
Outline: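 Inhibition was measured by the luminescent SIRT-Glo assay. SIRT1 was human C-terminal His6-tagged, expressed in E. coli BL21-DE3 and purified on Ni-NTA; SIRT2 was commercial. Compounds were titrated over five 3-fold dilutions from DMSO stocks (final DMSO 0.25%). IC50 values were determined in triplicate and averaged over two independent experiments.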

[5] = biological target: T4, NAD-dependent protein deacetylase sirtuin-2 (Homo sapiens, UniProt Q8IXJ6); assay: Inhibition of SIRT2 (unknown origin) by luminescence assay
T4 sequence (Q8IXJ6 whole entry): T2 sequence (whole entry)
Outline: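 Inhibition was measured by the luminescent SIRT-Glo assay. SIRT1 was human C-terminal His6-tagged, expressed in E. coli BL21-DE3 and purified on Ni-NTA; SIRT2 was commercial. IC50 values were determined in triplicate and averaged over two independent experiments.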

[6] = biological target: T5, NAD-dependent protein deacetylase sirtuin-3, mitochondrial (Homo sapiens, UniProt Q9NTG7); assay: Inhibition of SIRT3 (unknown origin) by luminescence assay
T5 sequence (Q9NTG7 whole entry): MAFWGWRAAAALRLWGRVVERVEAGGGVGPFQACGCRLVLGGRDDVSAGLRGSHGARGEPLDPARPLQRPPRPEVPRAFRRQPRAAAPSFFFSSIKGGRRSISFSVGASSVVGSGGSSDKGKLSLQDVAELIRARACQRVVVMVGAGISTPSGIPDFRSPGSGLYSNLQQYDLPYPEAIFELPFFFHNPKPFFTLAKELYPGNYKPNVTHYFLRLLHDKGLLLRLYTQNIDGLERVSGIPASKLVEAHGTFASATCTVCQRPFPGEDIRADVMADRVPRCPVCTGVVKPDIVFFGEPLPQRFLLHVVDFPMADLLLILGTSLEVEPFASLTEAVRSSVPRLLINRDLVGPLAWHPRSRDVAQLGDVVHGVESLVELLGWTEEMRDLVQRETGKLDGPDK

[7] = Antiproliferative activity against human Dakiki cells assessed as growth inhibition after 72 hrs by Cell Titer Glo assay; assay type: functional, cell-based; outline: as §2
[8] = Antiproliferative activity against human Mutu cells assessed as growth inhibition after 72 hrs by Cell Titer Glo assay; assay type: functional, cell-based; outline: as §2
[9] = Antiproliferative activity against human Oku cells assessed as growth inhibition after 72 hrs by Cell Titer Glo assay; assay type: functional, cell-based; outline: as §2
[10] = Antiproliferative activity against human NAMALWA cells assessed as growth inhibition after 72 hrs by Cell Titer Glo assay; assay type: functional, cell-based; details: NAMALVA; outline: as §2
[11] = Antiproliferative activity against human OCI-Ly8-LAM53 cells assessed as growth inhibition after 72 hrs by Cell Titer Glo assay; assay type: functional, cell-based; outline: as §2
[12] = Cytotoxicity against EBV immortalized human B1 cells assessed as cell viability after 72 hrs by Cell Titer Glo assay; assay type: cell-based; details: B1, 72 h; outline: as §2
[13] = Cytotoxicity against EBV immortalized human B2 cells assessed as cell viability after 72 hrs by Cell Titer Glo assay; assay type: cell-based; outline: as §2
HCT-116 = assay: Antiproliferative activity against human HCT116 cells assessed as growth inhibition after 72 hrs by Cell Titer Glo assay; assay type: functional, cell-based; details: HCT-116, 72 h; outline: as §2
[14] = biological target: T1, NAD-dependent protein deacetylase sirtuin-1 (Homo sapiens); details: NCI-H460, 5 to 50 uM
Daudi = assay: Antiproliferative activity against human Daudi cells assessed as growth inhibition after 72 hrs by Cell Titer Glo assay; assay type: functional, cell-based; outline: as §2
[15] = Antiproliferative activity against human SU-DHL4 cells assessed as growth inhibition after 72 hrs by Cell Titer Glo assay; assay type: functional, cell-based, SUD4; details: SU-DHL-4, 72 h; outline: as §2

Compound: O=c1[nH][nH]c(-c2ccc(C(F)(F)F)cc2)c1Cc1c(O)ccc2ccccc12
inhibition [1]: 48%
inhibition [2]: 29%

Compound: Cc1ccc(-c2[nH]oc(=O)c2Cc2c(O)ccc3cc(Br)ccc23)cc1
IC50 [3]: 10 µM
Activity (NAMALVA): Dose-dependent effect
inhibition [1]: 5%
inhibition [2]: 87%
IC50 [4]: > 200 µM
IC50 [5]: 13 µM
IC50 [6]: > 200 µM
IC50 [7]: 7 µM
IC50 [8]: 3 µM
IC50 [9]: 5 µM
IC50 [10]: 4 µM
IC50 [11]: 7 µM
IC50 [12]: 22 µM
IC50 [13]: 28 µM
IC50 (HCT-116): 8 µM

Compound: Cc1ccc(-c2[nH][nH]c(=O)c2Cc2c(O)ccc3cc(Br)ccc23)cc1
inhibition [1]: 62%
inhibition [2]: 9%
IC50 [4]: 37 µM
IC50 [5]: > 200 µM
IC50 [6]: > 200 µM
inhibition [14]: Active

Compound: O=c1[nH][nH]c(-c2ccc(Br)cc2)c1Cc1c(O)ccc2ccccc12
inhibition [1]: 36%
inhibition [2]: 33%

Compound: Cc1ccc(-c2[nH][nH]c(=O)c2Cc2c(O)ccc3ncccc23)cc1
inhibition [1]: 39%
inhibition [2]: 23%

Compound: COc1cc2ccccc2c(Cc2c(-c3ccc(C)cc3)[nH][nH]c2=O)c1O
IC50 [3]: 13 µM
inhibition [1]: 78%
inhibition [2]: 19%
IC50 [4]: 26 µM
IC50 [5]: > 200 µM
IC50 [6]: > 200 µM
IC50 [7]: 29 µM
IC50 (Daudi): 21 µM
IC50 [8]: 15 µM
IC50 [9]: 11 µM
IC50 [10]: 15 µM
IC50 [15]: 77 µM
IC50 [11]: 32 µM
IC50 [12]: 41 µM
IC50 [13]: 58 µM
IC50 (HCT-116): > 80 µM

Compound: Cc1ccc(-c2c(Cc3c(O)ccc4cc(Br)ccc34)c(=O)on2C)cc1
inhibition [1]: 11%
inhibition [2]: 48%

Other lines, results leading:

inhibition [1]: 42%
inhibition [2]: 38%
Compound: Cc1ccc(-c2[nH][nH]c(=O)c2Cc2c(O)ccc3ccc(Br)cc23)cc1

inhibition [1]: 51%
inhibition [2]: 38%
Compound: Cc1ccc(-c2[nH][nH]c(=O)c2Cc2c(O)ccc3nc(Br)ccc23)cc1

inhibition [1]: 45%
inhibition [2]: 23%
Compound: CCc1ccc2c(Cc3c(-c4ccc(C)cc4)[nH][nH]c3=O)c(O)ccc2c1

inhibition [1]: 58%
inhibition [2]: 27%
Compound: Cc1ccc(-c2[nH][nH]c(=O)c2Cc2c(O)ccc3ccccc23)cc1

inhibition [1]: 25%
inhibition [2]: 21%
Compound: Cc1ccc(-c2[nH][nH]c(=O)c2Cc2c(O)ccc3cc(C#N)ccc23)cc1

inhibition [1]: 39%
inhibition [2]: 19%
Compound: Cc1ccc(-c2[nH][nH]c(=O)c2Cc2c(O)ccc3cc(C)ccc23)cc1
